Experiment [1] concerns Human immunodeficiency virus. Kind of experiment: Inhibition of HIV protease at 50 nM.
The target of the next experiment is T1, Protease (Human T-lymphotropic virus 1, UniProt Q82323).
T1 sequence (Q82323 whole entry): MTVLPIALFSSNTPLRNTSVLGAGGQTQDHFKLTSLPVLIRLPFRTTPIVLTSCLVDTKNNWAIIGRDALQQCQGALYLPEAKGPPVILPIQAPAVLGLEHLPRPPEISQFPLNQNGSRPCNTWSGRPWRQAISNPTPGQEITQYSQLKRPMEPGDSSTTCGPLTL
Nature of the experiment: Inhibition of HTLV1 protease1. Also on record: species or system Human T-cell leukemia virus type I. The essentials:
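HTLV-I protease L40I mutant, which blocks autolysis and improves stability. Inhibition reported as IC50 with SEM in nM. Remaining assay steps follow an earlier published procedure.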

Starred links: 1 amine or outer side, 2 acyl side, 3 side chain; linkers in the order of their positions; H or OH if unused. Non-standard residues stand in square brackets, D forms with d. Residues, ends and D or L forms follow the SMILES beside them. X1 = O=C([C@@H](O)[C@H](Cc1ccccc1)N[*:1])[*:2]

The compound `CCCC(C)C(=O)N[C@H](C(=O)N[C@H](C(=O)N[C@@H](Cc1ccccc1)[C@H](O)C(=O)N1CSC(C)(C)[C@H]1C(=O)NCC(C)C)C(C)(C)C)c1ccccc1` (stereo not given in full) displayed an inhibition in experiment [1] of over 99%. In addition, the IC50 at Protease came to 84.2 nM.

As for `CC(C)CNC(=O)[C@H]1N(C(=O)[C@@H](O)[C@H](Cc2ccccc2)NC(=O)[C@@H](NC(=O)[C@@H](NC(=O)CC(C)C)c2ccccc2)C(C)(C)C)CSC1(C)C`, in experiment [1], the inhibition was over 99%. Further, on Protease, the IC50 is 102 nM.

Consider `CC(C)CNC(=O)[C@H]1N(C(=O)[C@@H](O)[C@H](Cc2ccccc2)NC(=O)[C@@H](NC(=O)[C@@H](NC(=O)C2CCCCC2)c2ccccc2)C(C)(C)C)CSC1(C)C`, for which the inhibition in experiment [1] is over 99%. The compound also showed an IC50 on Protease of 98.2 nM.

Compound `CCCCC(=O)N[C@H](C(=O)N[C@H](C(=O)N[C@@H](Cc1ccccc1)[C@H](O)C(=O)N1CSC(C)(C)[C@H]1C(=O)NCC(C)C)C(C)(C)C)c1ccccc1` gave an inhibition in experiment [1] of over 99%. The compound also registered a concentration for half-maximal inhibition (IC50) on Protease of 92 nM. Turning to `CC(C)CNC(=O)[C@H]1N(C(=O)[C@@H](O)[C@H](Cc2ccccc2)NC(=O)[C@@H](NC(=O)[C@@H](NC(=O)C(C)(C)C)c2ccccc2)C(C)(C)C)CSC1(C)C`, the inhibition in experiment [1] was over 99%. This compound also returned an IC50 against Protease of 82.8 nM. For `CCC(=O)N[C@H](C(=O)N[C@H](C(=O)N[C@@H](Cc1ccccc1)[C@H](O)C(=O)N1CSC(C)(C)[C@H]1C(=O)NCC(C)C)C(C)(C)C)c1ccccc1` the same measures were over 99% and 105 nM. As to `CSCC[C@H](NC(=O)[C@@H](NC(=O)[C@@H]1CCCN1C(=O)[C@@H](O)[C@H](Cc1ccccc1)NC(=O)[C@@H](NC(=O)[C@H](CCC(N)=O)NC(=O)[C@@H]1CCCN1)C(C)C)C(C)C)C(=O)N[C@@H](Cc1cnc[nH]1)C(=O)O` (H-PQV[X1]PVMH-OH), the IC50 at Protease was determined as 159 nM. `CCC(C)(C)C(=O)N[C@H](C(=O)N[C@H](C(=O)N[C@@H](Cc1ccccc1)[C@H](O)C(=O)N1CSC(C)(C)[C@H]1C(=O)NCC(C)C)C(C)(C)C)c1ccccc1` gave an inhibition in experiment [1] of over 99%. At Protease, 80.4 nM corresponded to half-maximal inhibition (IC50).

In the case of `CCCC(=O)N[C@H](C(=O)N[C@H](C(=O)N[C@@H](Cc1ccccc1)[C@H](O)C(=O)N1CSC(C)(C)[C@H]1C(=O)NCC(C)C)C(C)(C)C)c1ccccc1`, the inhibition in experiment [1] is over 99%. At Protease, this compound had an IC50 of 104 nM. For `CC(C)CNC(=O)[C@H]1N(C(=O)[C@@H](O)[C@H](Cc2ccccc2)NC(=O)[C@@H](NC(=O)[C@@H](NC(=O)C(C)C)c2ccccc2)C(C)(C)C)CSC1(C)C` the same measures were over 99% and 93.5 nM. Turning to `CC(C)CNC(=O)[C@H]1N(C(=O)[C@@H](O)[C@H](Cc2ccccc2)NC(=O)[C@@H](NC(=O)[C@@H](NC(=O)C2CC2)c2ccccc2)C(C)(C)C)CSC1(C)C`, the inhibition in experiment [1] was over 99%. In addition, half-maximal inhibition at Protease (IC50) was put at 96.9 nM. Taken in the same sequence, the figures for `CC(C)CNC(=O)[C@H]1N(C(=O)[C@@H](O)[C@H](Cc2ccccc2)NC(=O)[C@@H](NC(=O)[C@@H](NC(=O)c2ccccc2)c2ccccc2)C(C)(C)C)CSC1(C)C` were over 99% and 79.2 nM. For `CC(C)CNC(=O)[C@H]1N(C(=O)[C@@H](O)[C@H](Cc2ccccc2)NC(=O)[C@@H](NC(=O)[C@@H](NC(=O)CC(C)(C)C)c2ccccc2)C(C)(C)C)CSC1(C)C` the same measures were over 99% and 83.3 nM. Turning to `CCC(C)CC(=O)N[C@H](C(=O)N[C@H](C(=O)N[C@@H](Cc1ccccc1)[C@H](O)C(=O)N1CSC(C)(C)[C@H]1C(=O)NCC(C)C)C(C)(C)C)c1ccccc1` (stereo not given in full), the inhibition in experiment [1] was over 99%. On Protease, this compound registered an IC50 of 88.2 nM. For `CC(C)CCC(=O)N[C@H](C(=O)N[C@H](C(=O)N[C@@H](Cc1ccccc1)[C@H](O)C(=O)N1CSC(C)(C)[C@H]1C(=O)NCC(C)C)C(C)(C)C)c1ccccc1` the same measures were over 99% and 96.5 nM. Taken in the same sequence, the figures for `CC(C)CNC(=O)[C@H]1N(C(=O)[C@@H](O)[C@H](Cc2ccccc2)NC(=O)[C@@H](NC(=O)[C@@H](N)c2ccccc2)C(C)(C)C)CSC1(C)C` were over 99% and 332 nM. `CC(C)CNC(=O)[C@H]1N(C(=O)[C@@H](O)[C@H](Cc2ccccc2)NC(=O)[C@@H](NC(=O)[C@@H](NC(=O)CCc2ccccc2)c2ccccc2)C(C)(C)C)CSC1(C)C` returned an inhibition in experiment [1] of over 99%. Also, the IC50 against Protease was determined as 105 nM. For `CC(=O)N[C@H](C(=O)N[C@H](C(=O)N[C@@H](Cc1ccccc1)[C@H](O)C(=O)N1CSC(C)(C)[C@H]1C(=O)NCC(C)C)C(C)(C)C)c1ccccc1` the same measures were over 99% and 107 nM.

For orientation: inhibition means the share of the control response that was lost under treatment. A higher inhibition goes with strong suppression. Usually IC50 stands for the midpoint of a concentration-inhibition curve.
